Assay type in all cases: functional
One assay deals with Staphylococcus aureus. Briefly: Antibacterial activity against Staphylococcus aureus IAM1011. The procedure, abridged:
(§1)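 Broth microdilution MIC. Bacteria grown 16 h on BHI agar, suspended in MH broth at about (3-6) × 10^6 cfu/mL. Test materials applied at 20–100 mg/mL (as stated, before dilution), serially 2-fold diluted, then mixed with the bacterial suspension. Incubated 24 h at 37°C before MIC read-out. Positive controls: ampicillin for S. aureus and E. coli, penicillin G for P. aeruginosa.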

Another assay has as its system Escherichia coli. The experiment in a line: Antibacterial activity against Escherichia coli IAM1257. The gist of the method:
as §1

For a further assay, the system named is Pseudomonas aeruginosa. Briefly: Antibacterial activity against Pseudomonas aeruginosa IAM1058. The procedure, abridged: as §1
For the next assay, the system named is Candida albicans. Briefly: Antifungal activity against Candida albicans IAM1099.
A further assay concerns Botrytis cinerea. The experiment in a line: Antifungal activity against Botrytis cinerea IAM1069.

Converted amounts (≈) assume the structure as drawn.

Regarding `O=c1oc2cc(O)ccc2c(O)c1-c1ccc(O[C@@H]2O[C@H](CO)[C@@H](O)[C@H](O)[C@H]2O)cc1O`, the MIC worked out at 128 µg/mL (≈ 285 µM) with Staphylococcus aureus; 128 µg/mL (≈ 285 µM) in the assay with Escherichia coli; 256 µg/mL (≈ 571 µM) in the assay with Pseudomonas aeruginosa; 512 µg/mL (≈ 1140 µM) with Candida albicans; 1020 µg/mL (≈ 2280 µM) in the assay with Botrytis cinerea.

Regarding `CC1(C)S[C@@H]2[C@H](NC(=O)[C@H](N)c3ccccc3)C(=O)N2[C@H]1C(=O)O` [AMPICILLIN], the MIC in the assay with Staphylococcus aureus is under 0.5 µg/mL; with Escherichia coli it was 1 µg/mL (≈ 2.86 µM).

For `O=c1oc2cc(O)ccc2c(O)c1-c1ccc(O)cc1O` [ASPHODELIN A], the MIC against Staphylococcus aureus came out at 16 µg/mL (≈ 55.9 µM); against Escherichia coli, 4 µg/mL (≈ 14 µM); with Pseudomonas aeruginosa, 8 µg/mL (≈ 27.9 µM); against Candida albicans it was 64 µg/mL (≈ 224 µM); against Botrytis cinerea, 128 µg/mL (≈ 447 µM).

Take `CC1(C)S[C@@H]2[C@H](NC(=O)Cc3ccccc3)C(=O)N2[C@H]1C(=O)O` [PENICILLIN G]: in the assay on Pseudomonas aeruginosa, it took 1 µg/mL (≈ 2.99 µM) to inhibit growth (MIC).

In the assay with Candida albicans, NYSTATIN yielded an MIC of under 0.5 µg/mL. In the assay on Botrytis cinerea, this compound showed an Activity of under 0.5 µg/mL.

The MIC is the least concentration at which growth counts as inhibited. Read a low MIC as greater potency.

(Values after ChEMBL document CHEMBL1139213, “Antimicrobial arylcoumarins from Asphodelus microcarpus” (2007).)
